Measurements published in ChEMBL document CHEMBL1811911, “Synthesis and antidepressant-like activity evaluation of sulphonamides and sulphonyl-hydrazones” (Bioorg Med Chem, 2011).
Calls of active or inactive are those of the source. The calls are words filed in the database; no cut-off is given here.

Key:
[1] = tested on: Mus musculus; assay: Toxicity in Swiss mouse assessed as number of squares crossed at 10 mg/kg, ip administered 30 mins proir test measured during last 4 mins of 6 mins incubation by forced-swimming test by locomotory test (reference value: 96.63 +/- 5.32); format: organism-based; design: dose 10 mg/kg, route intraperitoneal; conditions: in vivo
[2] = tested on: Mus musculus; assay: Antidepressant activity in Swiss mouse assessed as immobility duration at 10 mg/kg, ip administered 30 mins prior test measured during last 4 mins of 6 mins observation period by forced-swimming test (reference value: 166 +/- 12.23 to 218.54 +/- 8.11 Secs); format: functional; conditions: route intraperitoneal
[3] = tested on: Mus musculus; assay: Antidepressant activity in Swiss mouse assessed as reduction of immobility duration at 60 mg/kg, ip administered 30 mins prior test measured during last 4 mins of 6 mins observation period by forced-swimming test relative to control; format: functional
[4] = tested on: Mus musculus; assay: Antidepressant activity in Swiss mouse assessed as reduction of immobility duration at 10 mg/kg, ip administered 30 mins prior test measured during last 4 mins of 6 mins observation period by forced-swimming test (reference value: 0 %); format: functional; design: scale not given: the % may be the effect or the level left; conditions: route intraperitoneal
[5] = tested on: Mus musculus; assay: Toxicity in Swiss mouse assessed as number of rearing at 10 mg/kg, ip administered 30 mins prior test measured during last 4 mins of 6 mins observation period by forced-swimming test by locomotory test (reference value: 39.45 +/- 6.21); format: organism-based; design: dose 10 mg/kg, route intraperitoneal; conditions: in vivo
[6] = tested on: Mus musculus; assay: Antidepressant activity in Swiss mouse assessed as reduction of immobility duration at 10 to 60 mg/kg, ip administered 30 mins prior test measured during last 4 mins of 6 mins observation period by forced-swimming test relative to control; format: functional
[7] = tested on: Mus musculus; assay: Antidepressant activity in Swiss mouse assessed as reduction of immobility duration at 3 mg/kg, ip administered 30 mins prior test measured during last 4 mins of 6 mins observation period by forced-swimming test relative to control; format: functional, organism-based; design: dose 3 mg/kg
[8] = tested on: Mus musculus; assay: Antidepressant activity in Swiss mouse assessed as reduction of immobility duration at 6 to 10 mg/kg, ip measured after 6 mins by tail suspension test relative to control; format: functional; design: scale not given: the % may be the effect or the level left; conditions: dose mg/kg 6-10; route intraperitoneal
Summary of the method: (§1)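 Tail suspension test (Steru method) in male adult Swiss mice (25–35 g), compound given ip acutely, vehicle 0.9% NaCl. Mice, isolated acoustically and visually, hung 50 cm above the floor by adhesive tape about 1 cm from tail tip; total immobility time recorded. Percent reduction = [(A−B)/A]×100, A control and B treated immobility.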

[9] = tested on: Mus musculus; assay: Antidepressant activity in Swiss mouse assessed as reduction of immobility duration at 6 to 10 mg/kg, ip administered 30 mins prior test measured during last 4 mins of 6 mins observation period by forced-swimming test relative to control; format: functional, organism-based
[10] = tested on: Mus musculus; assay: Antidepressant activity in Swiss mouse assessed as reduction of immobility duration at 10 mg/kg, ip administered 30 mins prior test measured during last 4 mins of 6 mins observation period by forced-swimming test relative to control; format: functional; design: scale not given: the % may be the effect or the level left; conditions: route intraperitoneal
[11] = tested on: Mus musculus; assay: Antidepressant activity in Swiss mouse assessed as reduction of immobility duration at 10 mg/kg, ip measured after 6 mins by tail suspension test relative to control; format: functional; design: scale not given: the % may be the effect or the level left; conditions: route intraperitoneal; summary of the method: as §1
[12] = tested on: Mus musculus; assay: Antidepressant activity in Swiss mouse assessed as reduction of immobility duration at 30 to 60 mg/kg, ip measured after 6 mins by tail suspension test relative to control; format: functional; design: scale not given: the % may be the effect or the level left; conditions: dose mg/kg 30-60; route intraperitoneal; summary of the method: as §1
[13] = tested on: Mus musculus; assay: Antidepressant activity in Swiss mouse assessed as reduction of immobility duration at 30 to 60 mg/kg, ip administered 30 mins prior test measured during last 4 mins of 6 mins observation period by forced-swimming test relative to control; format: functional, organism-based
[14] = tested on: Mus musculus; assay: Toxicity in Swiss mouse assessed as number of rearing at 60 mg/kg, ip administered 30 mins prior test measured during last 4 mins of 6 mins observation period by forced-swimming test by locomotory test (reference value: 39.45 +/- 6.21); format: organism-based; design: dose 60 mg/kg, route intraperitoneal; conditions: in vivo
[15] = tested on: Mus musculus; assay: Antidepressant activity in Swiss mouse assessed as immobility duration at 60 mg/kg, ip administered 30 mins prior test measured during last 4 mins of 6 mins observation period by forced-swimming test (reference value: 166 +/- 12.23 to 218.54 +/- 8.11 Secs); format: functional; conditions: route intraperitoneal
[16] = tested on: Mus musculus; assay: Antidepressant activity in Swiss mouse assessed as reduction of immobility duration at 60 mg/kg, ip administered 30 mins prior test measured during last 4 mins of 6 mins observation period by forced-swimming test (reference value: 0 %); format: functional; design: scale not given: the % may be the effect or the level left; conditions: route intraperitoneal
[17] = tested on: Mus musculus; assay: Toxicity in Swiss mouse assessed as number of squares crossed at 60 mg/kg, ip administered 30 mins proir test measured during last 5 mins of 6 mins incubation by open-field test (reference value: 96.63 +/- 5.32); conditions: in vivo
[18] = tested on: Mus musculus; assay: Antidepressant activity in Swiss mouse assessed as immobility duration at 20 mg/kg, ip administered 30 mins prior test measured during last 4 mins of 6 mins observation period by forced-swimming test (reference value: 166 +/- 12.23 to 218.54 +/- 8.11 Secs); format: functional; conditions: route intraperitoneal
Summary of the method: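 Male adult Swiss mice (25–35 g), group-housed under 12 h light (07:00–19:00) at 23 °C. Single ip dose, vehicle 0.9% NaCl, acute pre-treatment. Porsolt forced swim: individual cylinders (20 cm diameter) with 20 cm water at 24 °C, 6 min swim; immobility scored manually over last 4 min. %IM = (A−B)/A×100 versus vehicle group; N = 8–10 mice; ANOVA with Dunnett's test.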

[19] = tested on: Mus musculus; assay: Antidepressant activity in Swiss mouse assessed as reduction of immobility duration at 10 to 60 mg/kg, ip measured after 6 mins by tail suspension test relative to control; format: functional; design: scale not given: the % may be the effect or the level left; conditions: dose mg/kg 10-60; route intraperitoneal; summary of the method: as §1
[20] = tested on: Mus musculus; assay: Toxicity in Swiss mouse assessed as number of squares crossed at 30 mg/kg, ip administered 30 mins proir test measured during last 5 mins of 6 mins incubation by open-field test (reference value: 96.63 +/- 5.32); conditions: in vivo
[21] = tested on: Mus musculus; assay: Antidepressant activity in Swiss mouse assessed as immobility duration at 30 mg/kg, ip administered 30 mins prior test measured during last 4 mins of 6 mins observation period by forced-swimming test (reference value: 166 +/- 12.23 to 218.54 +/- 8.11 Secs); format: functional; conditions: route intraperitoneal
[22] = tested on: Mus musculus; assay: Antidepressant activity in Swiss mouse assessed as reduction of immobility duration at 6 to 30 mg/kg, ip administered 30 mins prior test measured during last 4 mins of 6 mins observation period by forced-swimming test relative to control; format: functional; design: scale not given: the % may be the effect or the level left; conditions: dose mg/kg 6-30; route intraperitoneal
[23] = tested on: Mus musculus; assay: Antidepressant activity in Swiss mouse assessed as reduction of immobility duration at 30 mg/kg, ip administered 30 mins prior test measured during last 4 mins of 6 mins observation period by forced-swimming test (reference value: 0 %); format: functional; design: scale not given: the % may be the effect or the level left; conditions: route intraperitoneal
[24] = tested on: Mus musculus; assay: Toxicity in Swiss mouse assessed as number of rearing at 30 mg/kg, ip administered 30 mins prior test measured during last 4 mins of 6 mins observation period by forced-swimming test by locomotory test (reference value: 39.45 +/- 6.21); format: organism-based; design: dose 30 mg/kg, route intraperitoneal; conditions: in vivo
[25] = tested on: Mus musculus; assay: Antidepressant activity in Swiss mouse assessed as reduction of immobility duration at 6 to 30 mg/kg, ip measured after 6 mins by tail suspension test relative to control; format: functional; design: scale not given: the % may be the effect or the level left; conditions: dose mg/kg 6-30; route intraperitoneal; summary of the method: as §1

Compound | Activity [1] | Time [2] [s] | Activity [4] [%] | Activity [5] | Activity [8] [%] | Activity [10] [%] | further results
O=C1c2cccc3c(Cl)ccc(c23)C(=O)N1CCc1ccc(S(=O)(=O)N2CCCC2)cc1 | 86.74 | 82 | 56.49 | 42 |  |  | Activity [3]: inactive; Activity [6]: inactive; Activity [7]: inactive
CC12C=CC(O1)C1C(=O)N(c3ccc(S(=O)(=O)N4CCOCC4)cc3)C(=O)C12 (centres undefined) | 101.12 | 131 | 36.3 | 38 | 23.69 | 28.8 | Activity [9]: Active
O=C1c2cccc3c(Cl)ccc(c23)C(=O)N1Cc1ccc(S(=O)(=O)N2CCOCC2)cc1 |  |  |  |  | 30.61 | 52.63 | Activity [7]: inactive
O=C1C2C3C=CC(O3)C2C(=O)N1c1ccc(S(=O)(=O)N/N=C/c2ccc(O)cc2)cc1 (centres undefined) |  |  |  |  |  |  | Activity [6]: inactive
CC12C=CC(O1)C1C(=O)N(c3ccc(S(=O)(=O)N4CCCC4)cc3)C(=O)C12 (centres undefined) | 96 | 133 | 33.33 | 33 |  | 85 | Activity [11]: 31.17%
COc1cc(/C=N/NS(=O)(=O)c2ccc(CN3C(=O)c4cccc5cccc(c45)C3=O)cc2)ccc1O | 96.1 | 70.75 | 60.3 | 40.75 |  | 60.3 | Activity [11]: 74.65%
O=C1c2cccc3cccc(c23)C(=O)N1Cc1ccc(S(=O)(=O)N2CCOCC2)cc1 | 98.85 | 66 | 64.89 | 36.67 | 57.14 | 60.3 | Activity [7]: inactive
Cc1ccc(/C=N/NS(=O)(=O)c2ccc(N3C(=O)C4C5C=CC(C)(O5)C4C3=O)cc2)cc1 (centres undefined) | 92.74 | 83 |  | 43 | 55.05 | 62.83 | Activity [9]: Active
O=C1C2C3C=CC(O3)C2C(=O)N1c1ccc(S(=O)(=O)N2CCCC2)cc1 (centres undefined) |  |  |  |  |  |  | Activity [12]: 58.85%; Activity ([3]; route intraperitoneal): 28.8%; Activity [13]: Active; Activity [14]: 42.95; Time [15]: 92.95 s; Activity [16]: 54.8%; Activity [17]: 86.74
O=C1C2C3C=CC(O3)C2C(=O)N1c1ccc(S(=O)(=O)N/N=C/c2ccc([N+](=O)[O-])cc2)cc1 (centres undefined) | 98.14 | 178.37 | 18.38 | 38.37 | 57.5 | 65.44 | Activity [9]: Active
CC12C=CC(O1)C1C(=O)N(c3ccc(S(=O)(=O)N/N=C/c4ccc(Cl)c(Cl)c4)cc3)C(=O)C12 (centres undefined) |  |  |  |  |  |  | Activity [6]: inactive
CNCCC(Oc1ccc(C(F)(F)F)cc1)c1ccccc1 (centres undefined) [FLUOXETINE] |  |  |  |  |  |  | Time [18]: 33.18 s
CN(C)CCCN1c2ccccc2CCc2ccccc21 [IMIPRAMINE] |  | 49.85 | 57.3 |  |  |  | 
CC12C=CC(O1)C1C(=O)N(c3ccc(S(=O)(=O)N/N=C/c4ccc(Cl)cc4)cc3)C(=O)C12 (centres undefined) |  |  |  |  |  |  | Activity [19]: 62.87%; Activity ([3]; route intraperitoneal): 62.83%; Activity [14]: 41; Time [15]: 61 s; Activity [16]: 72.02%; Activity [6]: Active; Activity [17]: 98.45
COc1ccc(/C=N/NS(=O)(=O)c2ccc(N3C(=O)C4C5C=CC(C)(O5)C4C3=O)cc2)cc1 (centres undefined) | 92.54 | 90.37 | 58.64 | 40.37 | 41.64 | 58.53 | Activity [9]: Active
O=C1c2ccccc2C(=O)N1Cc1ccc(S(=O)(=O)N/N=C/c2ccc([N+](=O)[O-])cc2)cc1 |  |  |  |  |  |  | Activity [19]: 64.88%; Activity [14]: 42.65; Time [15]: 52.25 s; Activity [16]: 68.52%; Activity ([6]; dose mg/kg 10-60, route intraperitoneal): 68.64%; Activity [17]: 92.54
O=C1c2cccc3cccc(c23)C(=O)N1Cc1ccc(S(=O)(=O)N2CCCC2)cc1 | 108.45 | 67.37 | 64.25 | 37.45 | 45.57 | 52.26 | Activity [7]: inactive
COc1cc(/C=N/NS(=O)(=O)c2ccc(CN3C(=O)c4ccccc4C3=O)cc2)ccc1O |  |  |  |  |  |  | Activity [20]: 106.45; Time [21]: 55.37 s; Activity [22]: 63.9%; Activity [23]: 66.64%; Activity [24]: 45.37; Activity [25]: 69.21%
